Results on one compound are retold here after ChEMBL document CHEMBL5260824, “9-Deazapurines as Broad-Spectrum Inhibitors of the ABC Transport Proteins P-Glycoprotein, Multidrug Resistance-Associated Protein 1, and Breast Cancer Resistance Protein” (J Med Chem, 2017).

Data set [1] is described as follows: Reversal of drug resistance in human A2780 ADR cells expressing P-gp. In kind it is functional, cell-based. Summed up:
(§1)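 Cells seeded per well (A2780/ADR 8,000; H69AR 20,000; MDCK II BCRP 3,000) with test compound at 1, 10 or 100 µM solutions added before cells. Daunorubicin (P-gp, MRP1) or SN-38 (BCRP) added to final 10 nM–10 µM. 72 h at 37 °C, then MTT viability read at 570 nm. GI50 from variable-slope nonlinear fits, compared with parental lines; three independent experiments in duplicate.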

Data set [2] can be described thus: Inhibition of daunorubicin sensitive human A2780 ADR cells expressing P-gp measured for 72 hrs by MTT assay. The data set is classed as functional. Summed up:
(§2)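 Reversal assay: resistant lines (A2780/ADR, H69AR, MDCK II BCRP) and parental lines seeded as for MTT assay with modulator solutions of 1, 10 and 100 µM added (final 0.1, 1, 10 µM) and daunorubicin (P-gp, MRP1) or SN-38 (BCRP) at final 10 nM–10 µM. 72 h, MTT read-out; GI50 by variable-slope fit. Resistance factor = resistant/sensitive GI50; potentiation factor = GI50 without/with modulator.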
(Tetrazolium dyes change colour on reduction, which living cells bring about.)

The test system of the next data set is H69AR. The experiment in a line: Reversal of drug resistance in human NCI-H69AR cells expressing MRP1. In kind it is functional, cell-based. Summed up:
as §1

The nature of data set [3]: Potentiation factor, ratio of GI50 for daunorubicin resistant human A2780 ADR cells expressing P-gp cells to GI50 for reversal of daunorubicin resistance in human A2780 ADR cells assessed as daunorubicin GI50 at 10 uM (reference value: 1 uM). In kind it is functional. Summed up:
as §2

Data set [4] in a line: Potentiation factor, ratio of GI50 for daunorubicin resistant human A2780 ADR cells expressing P-gp cells to GI50 for reversal of daunorubicin resistance in human A2780 ADR cells assessed as daunorubicin GI50 at 0.1 uM (reference value: 1 uM). In kind it is functional. Summed up:
as §2

Data set [5] in a line: Reversal of SN-38 resistance in dog MDCK-II-BCRP cells assessed as SN-38 GI50 at 0.1 uM measured for 72 hrs by MTT assay. In kind it is functional. The following applies: Canis lupus familiaris. Summed up:
as §2

A short description of data set [6]: Potentiation factor, ratio of GI50 for SN-38 resistant dog MDCK-II-BCRP cells expressing BCRP cells to GI50 for reversal of SN-38 resistance in dog MDCK-II-BCRP cells assessed as SN-38 GI50 at 1 uM (reference value: 1 uM). The data set is classed as functional, Canis lupus familiaris. Summed up:
as §2

The test system of a further data set is NCI-H69. The experiment in a line: Antiproliferative activity against human NCI-H69 cells assessed as reduction in cell viability measured for 72 hrs bt MTT assay. The data set is classed as functional.
The next data set deals with T1, BCRP (ABCG2) (Homo sapiens, UniProt Q9UNQ0).
T1 sequence (Q9UNQ0 whole entry): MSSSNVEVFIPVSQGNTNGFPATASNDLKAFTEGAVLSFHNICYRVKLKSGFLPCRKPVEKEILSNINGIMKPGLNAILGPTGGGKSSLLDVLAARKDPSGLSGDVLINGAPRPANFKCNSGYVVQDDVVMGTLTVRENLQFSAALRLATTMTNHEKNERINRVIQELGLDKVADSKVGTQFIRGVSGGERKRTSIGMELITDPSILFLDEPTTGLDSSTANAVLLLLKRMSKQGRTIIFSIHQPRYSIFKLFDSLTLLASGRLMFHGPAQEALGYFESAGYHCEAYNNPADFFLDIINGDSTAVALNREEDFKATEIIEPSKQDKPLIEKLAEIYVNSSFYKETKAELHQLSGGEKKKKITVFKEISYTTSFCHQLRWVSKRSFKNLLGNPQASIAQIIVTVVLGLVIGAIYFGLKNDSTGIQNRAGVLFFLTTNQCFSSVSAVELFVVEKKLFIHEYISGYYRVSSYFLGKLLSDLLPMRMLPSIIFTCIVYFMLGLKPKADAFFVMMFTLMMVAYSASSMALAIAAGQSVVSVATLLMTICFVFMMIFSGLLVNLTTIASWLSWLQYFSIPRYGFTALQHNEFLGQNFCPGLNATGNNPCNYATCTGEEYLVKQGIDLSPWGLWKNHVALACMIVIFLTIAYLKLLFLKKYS
Nature of the data set: Inhibition of BCRP (unknown origin) expressed in dog MDCK-II cells at 10 uM using pheophorbide A as substrate preincubated for 20 mins followed by substrate addition and measured after 120 mins by flow cytometry analysis relative to control. The data set is classed as cell-based. The following applies: probe pheophorbide A. Summed up:
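MDCK II cells transfected with human wild-type BCRP cDNA C-terminally fused to GFP, grown in DMEM/10% FBS. About 45,000 cells per well preincubated 20 min at 37 °C, 5% CO2 with compound (100 nM–100 µM added solutions), then pheophorbide A (5 µM solution added) for 120 min to steady state. Resuspended; flow cytometry, 488 nm excitation, FL3 (≥670 nm); GFP in FL1. Reference inhibitor 24 at 10 µM = 100%.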
Background: Flow cytometry measures light scatter and fluorescence of single cells or particles in a stream.

A short description of data set [7]: Reversal of Daunorubicin resistance in human A2780 ADR cells assessed as Daunorubicin GI50 at 10 uM measured for 72 hrs by MTT assay. In kind it is functional. Summed up:
as §2

A short description of data set [8]: Reversal of Daunorubicin resistance in human A2780 ADR cells assessed as Daunorubicin GI50 at 0.1 uM measured for 72 hrs by MTT assay. In kind it is functional. Summed up:
as §2

The nature of data set [9]: Reversal of Daunorubicin resistance in human A2780 ADR cells assessed as Daunorubicin GI50 at 1 uM measured for 72 hrs by MTT assay. In kind it is functional. Summed up:
as §2

Data set [10] has as its target ATP-dependent translocase ABCB1 (Homo sapiens, UniProt P08183). Nature of the data set: Inhibition of P-gp (unknown origin) incubated for 30 mins by calcein AM analysis. Summed up: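 A2780/ADR cells (doxorubicin-selected, P-gp overexpressing), about 30,000 per well in Krebs-HEPES buffer pH 7.4, incubated 30 min at 37 °C with compound (100 nM–100 µM added solutions). Calcein AM (3.125 µM solution added) then fluorescence read every 60 s at 37 °C, ex 485/em 520 nm; slope over minutes 5–30 plotted vs log concentration. Cyclosporine A 10 µM = 100% inhibition, buffer = 0%.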

A short description of data set [11]: Sensitization of dog MDCK-II-BCRP cells expressing BCRP assessed as maximal sensitivity at 10 uM relative to control.
A short description of data set [12]: Reversal of SN-38 resistance in dog MDCK-II-BCRP cells assessed as SN-38 GI50 at 10 uM measured for 72 hrs by MTT assay. The data set is classed as functional. The following applies: Canis lupus familiaris. Summed up:
as §2

Data set [13] can be described thus: Antiproliferative activity against human A2780 ADR cells assessed as reduction in cell viability measured for 72 hrs bt MTT assay. The data set is classed as functional.
The next data set has as its system MRP1. The experiment in a line: Therapeutic index, ratio of GI50 for antiproliferative activity against human NCI-H69AR cells to IC50 for inhibition of MRP1 in human NCI-H69AR cells. In kind it is toxicity, cell-based. Summed up: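 Ratio of MTT-assay GI50 to transport-inhibition IC50, both in the resistant line. GI50 comes from 72 h exposure at 37 °C to dilutions up to 1000 µM, with medium as 100% and 10% DMSO as 0% viability. IC50 comes from calcein AM (A2780/ADR), daunorubicin (H69AR) or pheophorbide A (MDCK II BCRP) accumulation.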

Where only a bound is given, the exact number is not on record here.

For orientation: EC50 means the concentration giving half of the maximal effect. The term GI50 denotes the concentration that inhibits growth by half. What is called inhibition is the change of the read-out against control, counted positive when it falls. A higher inhibition goes with a response far below the control. Usually IC50 stands for the concentration needed to halve the response being measured.

ATP-dependent translocase ABCB1, sequence (P08183 whole entry): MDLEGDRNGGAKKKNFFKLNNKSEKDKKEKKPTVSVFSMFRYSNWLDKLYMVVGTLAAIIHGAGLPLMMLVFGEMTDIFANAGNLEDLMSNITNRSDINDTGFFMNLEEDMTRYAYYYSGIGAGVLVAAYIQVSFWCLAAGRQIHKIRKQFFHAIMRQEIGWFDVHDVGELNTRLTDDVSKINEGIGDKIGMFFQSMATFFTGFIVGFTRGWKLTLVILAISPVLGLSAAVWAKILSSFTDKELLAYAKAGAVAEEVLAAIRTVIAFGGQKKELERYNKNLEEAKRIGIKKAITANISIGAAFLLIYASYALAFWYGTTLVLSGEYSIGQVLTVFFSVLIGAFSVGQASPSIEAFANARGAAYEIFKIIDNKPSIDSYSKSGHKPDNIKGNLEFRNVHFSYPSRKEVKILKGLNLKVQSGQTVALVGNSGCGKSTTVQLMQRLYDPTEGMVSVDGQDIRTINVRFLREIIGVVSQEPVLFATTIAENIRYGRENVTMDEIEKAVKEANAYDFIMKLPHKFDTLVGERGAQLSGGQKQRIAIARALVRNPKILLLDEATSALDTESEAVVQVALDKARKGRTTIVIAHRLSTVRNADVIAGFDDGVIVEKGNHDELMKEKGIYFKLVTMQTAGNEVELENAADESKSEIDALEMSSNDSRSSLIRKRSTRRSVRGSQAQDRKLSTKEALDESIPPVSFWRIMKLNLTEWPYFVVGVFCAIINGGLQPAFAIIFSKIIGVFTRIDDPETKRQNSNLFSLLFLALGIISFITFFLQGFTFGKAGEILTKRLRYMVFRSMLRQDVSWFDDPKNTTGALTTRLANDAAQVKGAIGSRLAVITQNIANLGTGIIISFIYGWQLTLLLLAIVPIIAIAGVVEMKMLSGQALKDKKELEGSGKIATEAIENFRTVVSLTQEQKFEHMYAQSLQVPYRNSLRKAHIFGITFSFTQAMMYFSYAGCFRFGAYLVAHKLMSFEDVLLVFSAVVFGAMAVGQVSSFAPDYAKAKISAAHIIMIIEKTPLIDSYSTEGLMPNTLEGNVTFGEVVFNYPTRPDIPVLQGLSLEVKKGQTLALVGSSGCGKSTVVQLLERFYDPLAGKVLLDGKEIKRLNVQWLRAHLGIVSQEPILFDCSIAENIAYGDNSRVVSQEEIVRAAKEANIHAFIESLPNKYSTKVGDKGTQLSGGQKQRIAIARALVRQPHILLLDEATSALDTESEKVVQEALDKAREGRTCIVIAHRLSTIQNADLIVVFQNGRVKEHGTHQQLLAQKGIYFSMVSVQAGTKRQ

Take `N#Cc1cn(CCCc2ccccc2)c2c(N3CCN(CCc4c[nH]c5ccccc45)CC3)ncnc12`: the EC50 turned out to be 563 nM in data set [1] and 959 nM in the data set on H69AR. Moreover, the GI50 in [2] stood at 10 nM; in [5], 916 nM; in the data set on NCI-H69 it was 55400 nM; in data set [7], 44 nM; in data set [8], 286 nM; in data set [9] it was 58 nM. Moreover, the GI50 came out at 61 nM in [12] and 13700 nM in [13]. The RatioGI50 in data set [3] is listed as 13. Also, the PF in [4] is on record as 2; in [6] it was 8.1. This compound also showed an inhibition at 2 h, 10 µM on BCRP (ABCG2) above 25%. For the same compound, the IC50 in [10] is 1460 nM. For the same compound, the Activity in data set [11] worked out at 140%. Further, the selectivity ratio in the data set with MRP1 is 303.
